The source made the active and inactive calls. No cut-off for these calls is given here.
System: Trichomonas vaginalis
Assay: Inhibition of Trichomonas vaginalis uridine nucleoside ribohydrolase using 5-fluorouridine as substrate at 0.04 to 200 uM after 40 mins by NMR spectrometric analysis
How it was run: (§1)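 UNH at 80 nM in 50 mM potassium phosphate, 0.3 M KCl, pH 6.5, with 10% 2H2O. Test compounds added from DMSO solutions and mixed thoroughly. Reaction read at the 40 min time point. Screening was done at 50 μM in mixtures of three. IC50 determinations used final assay concentrations from 200 μM to 0.04 μM.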
With COC(=O)C1=C(C)NC(C)=C(C(=O)OC)C1c1ccccc1[N+](=O)[O-] the inhibition was “Active”. With CN[C@@H]1C[C@@H](c2ccc(Cl)c(Cl)c2)c2ccccc21 (relative stereo) the inhibition was “Active”. In the case of COc1ccc2[nH]c([S+]([O-])Cc3ncc(C)c(OC)c3C)nc2c1 (stereo unspecified) [OMEPRAZOLE], the Active/inactive screening call is reported as “Active”. In the case of O=C(O[C@@H]1Cc2c(O)cc(O)cc2O[C@@H]1c1cc(O)c(O)c(O)c1)c1cc(O)c(O)c(O)c1, the inhibition is reported as “Active”. With COC(=O)C1=C(C)NC(C)=C(C(=O)OCCN(C)Cc2ccccc2)C1c1cccc([N+](=O)[O-])c1 (stereo unspecified) the Active/inactive screening call was “Active”. In the case of Sc1ncnc2nc[nH]c12, the Active/inactive screening call is reported as “Active”. In the case of CCOC(=O)C1=C(COCCN)NC(C)=C(C(=O)OC)C1c1ccccc1Cl (stereo unspecified), the inhibition is reported as “Active”. In the case of CC1=C(/C=C/C(C)=C/C=C/C(C)=C\C(=O)O)C(C)(C)CCC1, the Active/inactive screening call is reported as “Active”. In the case of Oc1cc2c(cc1O)[C@H]1c3ccccc3CN[C@@H]1CC2 (relative stereo), the Active/inactive screening call is reported as “Active”. For CCOC(=O)C1=C(C)NC(C)=C(C(=O)OC)C1c1cccc([N+](=O)[O-])c1 (stereo unspecified), the Active/inactive screening call was “Active”. For CN(C)[C@@H]1C(O)=C(C(N)=O)C(=O)[C@@]2(O)C(O)=C3C(=O)c4c(O)cccc4[C@@](C)(O)[C@H]3[C@H](O)[C@@H]12, the Active/inactive screening call was “Active”. With COc1ccnc(C[S+]([O-])c2nc3cc(OC(F)F)ccc3[nH]2)c1OC (stereo unspecified) [PANTOPRAZOLE SODIUM] the Active/inactive screening call was “Active”. In the case of O=C1C(CC[S+]([O-])c2ccccc2)C(=O)N(c2ccccc2)N1c1ccccc1 (stereo unspecified), the Active/inactive screening call is reported as “Active”. In the case of CN(C)CCCN1c2ccccc2CCc2ccc(Cl)cc21, the Active/inactive screening call is reported as “Active”. In the case of CNC1=Nc2ccc(Cl)cc2C(c2ccccc2)=[N+]([O-])C1, the inhibition is reported as “Active”. For COCCCOc1ccnc(C[S+]([O-])c2nc3ccccc3[nH]2)c1C (stereo unspecified) [RABEPRAZOLE], the Active/inactive screening call was “Active”. In the case of CCC1=C[C@@H]2CN(C1)Cc1c([nH]c3ccccc13)[C@@](C(=O)OC)(c1cc3c(cc1OC)N(C)[C@H]1[C@@](O)(C(=O)OC)[C@H](OC(C)=O)[C@]4(CC)C=CCN5CC[C@]31[C@@H]54)C2, the Active/inactive screening call is reported as “Active”. For N[C@@H](C(=O)N[C@@H]1C(=O)N2C(C(=O)O)=C(Cl)CS[C@H]12)c1ccccc1, the Active/inactive screening call was “Active”. With CC1=C(/C=C/C(C)=C/C=C/C(C)=C/C(=O)O)C(C)(C)CCC1 the Active/inactive screening call was “Active”. For N[C@@H](C(=O)N[C@@H]1C(=O)N2C(C(=O)O)=C(CSc3c[nH]nn3)CS[C@H]12)c1ccc(O)cc1, the Active/inactive screening call was “Active”. For CC(=O)Oc1ccccc1C(=O)Nc1ncc([N+](=O)[O-])s1, the inhibition was “Active”. With COC(=O)C1=C(C)NC(C)=C(C(=O)OCC(C)C)C1c1ccccc1[N+](=O)[O-] (stereo unspecified) the Active/inactive screening call was “Active”. In the case of Oc1ccc2c3c1O[C@H]1c4[nH]c5ccccc5c4C[C@@]4(O)[C@@H](C2)N(CC2CC2)CC[C@]314, the inhibition is reported as “Active”.

Target: not listed separately
Assay: Inhibition of Trichomonas vaginalis uridine nucleoside ribohydrolase using 5-fluorouridine as substrate after 40 mins by NMR spectrometric analysis
How it was run: as §1
Molecule COc1ccc2[nH]c([S+]([O-])Cc3ncc(C)c(OC)c3C)nc2c1 (stereo unspecified) [OMEPRAZOLE] has an IC50 of 2300 nM. COc1ccnc(C[S+]([O-])c2nc3cc(OC(F)F)ccc3[nH]2)c1OC (stereo unspecified) [PANTOPRAZOLE SODIUM] showed an IC50 of 14500 nM. COCCCOc1ccnc(C[S+]([O-])c2nc3ccccc3[nH]2)c1C (stereo unspecified) [RABEPRAZOLE] showed an IC50 of 300 nM.
